Assay results pooled from the literature.
Protocols differ between the studies behind these lines.
Target: Serine/threonine-protein kinase 38 (STK38, Homo sapiens, UniProt Q15208)

| SMILES | read-out | method | concentration | remaining binding [%] |
| --- | --- | --- | --- | --- |
| CN(C)c1ncc(F)c(-c2cnn3ncccc23)n1 | binding |  | 1 µM | 90 |
| COc1ccc2c(O[C@@H]3C[C@H]4C(=O)N[C@]5(C(=O)O)CC5/C=C\CCCCC[C@H](NC(=O)OC5CCCC5)C(=O)N4C3)cc(-c3csc(NC(=O)C(C)C)n3)nc2c1C (stereo partly drawn) | cell-free assay | competition with immobilised ligand | 1 µM | 50 |
| C[C@H]1CCN(c2nccc(-c3cnn4ncccc34)n2)C1 | binding |  | 1 µM | 93 |
| CCN1CCN(Cc2ccc(C(=O)Nc3ccc(C)c(Oc4ccc5c(c4)CC(=O)N5)c3)cc2C(F)(F)F)CC1 | binding | competition with immobilised ligand | 1 µM | 100 |
| CN(c1nccc(-c2cnn3ncccc23)n1)C1CC1 | binding |  | 1 µM | 100 |
| O=C(c1ccc(Nc2ncc(Cl)c(-c3cc4ccccc4s3)n2)cc1)N1CCC(N2CCCC2)CC1 | binding | competition with immobilised ligand | 1 µM | 78 |
| Nc1ncc2c(n1)-c1c([nH]c3ccc(C#CC4CC4)cc13)CCCC2 | binding | competition with immobilised ligand | 1 µM | 87 |
| O=C(c1ccc(Nc2ncc(Cl)c(-c3ccc(Cl)s3)n2)cc1)N1CCC(N2CCCC2)CC1 | binding | competition with immobilised ligand | 1 µM | 67 |
| Cc1c[nH]c2nccc(Oc3c(F)cc(Nc4cc(Cl)nc(N)n4)cc3F)c12 | cell-free assay | competition with immobilised ligand | 0.1 µM | 89 |
| Cc1cnc(Nc2ccc(C(=O)N3CCC(N4CCCC4)CC3)cc2)nc1-c1cc2ccccc2s1 | binding | competition with immobilised ligand | 1 µM | 79 |
| FC(F)(F)Oc1cccc(-c2cnc3ccc(-c4ccncc4)nn23)c1 | cell-free assay | competition with immobilised ligand | 5 µM | 80 |
| COc1ccnn2ncc(-c3ccnc(N(C)C)n3)c12 | binding |  | 1 µM | 100 |
| COc1ccc2cc(OCC3(C(=O)O)CN(C(=O)c4ccc(F)cc4)C3)ccc2c1 | cell-free assay | competition with immobilised ligand | 1 µM | 98 |
| COc1cnc(Nc2cccc(S(N)(=O)=O)c2)nc1N1CCN(c2ccccc2)CC1 | binding | competition with immobilised ligand | 1 µM | 78 |
| N[C@@H]1CCN(c2nccc(-c3cnn4ncccc34)n2)C1 | binding |  | 1 µM | 84 |
| CCOCCn1cc(C(=O)Nc2ccc(-n3nc(-c4cccnc4)cc3C(F)(F)F)cn2)ccc1=O | cell-free assay | competition with immobilised ligand | 1 µM | 91 |
| O=C(Nc1c[nH]nc1C(=O)NC1CCNCC1)c1cc(F)cc(F)c1 | binding | competition with immobilised ligand | 1 µM | 97 |
| C[C@@]1(Cc2ccc(C#N)cc2)C(=O)N(c2cc(Cl)cc(Cl)c2)c2ncc(C(=O)NC3(c4nc(C5CCC5)no4)CC3)n21 | cell-free assay | competition with immobilised ligand | 1 µM | 100 |
| CN(C)c1nccc(-c2cnn3ncccc23)n1 | binding |  | 1 µM | 74 |
| Cn1nc(C(F)(F)F)cc1-c1cnc(N2CCc3cc(S(=O)(=O)Nc4c(F)cc(Cl)cc4F)cc(N4CCCC4=O)c32)nc1 | cell-free assay | competition with immobilised ligand | 1 µM | 97 |
| c1cncc(-c2cccc(Nc3nccc(NC4CCCCC4)n3)c2)c1 | binding | competition with immobilised ligand | 10 µM | 89 |
